Assay results from ChEMBL document CHEMBL4689842, “EUbOPEN Chemogenomics Library wave 1” (2021).

System: HEK-293T
Experiment: Multiplex assay against HEK293T;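 on Population Tubulin-Different-Phenotype (%): share of the cells with healthy nuclei that show this phenotype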
Format: toxicity, cell-based
Details: human
How it was run: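 Live cells were stained at seeding with Hoechst33342, BioTracker Green Microtubule Cytoskeleton Dye, MitoTracker Red and Annexin V Alexa Fluor 680. Following compound addition, they were imaged on a CQ1 microscope at 37°C and 5% CO2 and gated by CellPathfinder machine learning into Hoechst high-intensity objects or normal cells, with normal cells split into healthy, pyknosed or fragmented nuclei and pyknosed cells into mitotic or apoptotic. Tubulin, mitochondrial-mass and membrane-permeability phenotypes are per cents of healthy-nucleus cells.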

[1] = 12 h, 1 µM, compound concentration 1 uM, replicate 1
[2] = 12 h, 1 µM, compound concentration 1 uM, replicate 2
[3] = 12 h, 10 µM, compound concentration 10 uM, replicate 1
[4] = 12 h, 10 µM, compound concentration 10 uM, replicate 2
[5] = 24 h, 1 µM, compound concentration 1 uM, replicate 1
[6] = 24 h, 1 µM, compound concentration 1 uM, replicate 2
[7] = 24 h, 10 µM, compound concentration 10 uM, replicate 1
[8] = 24 h, 10 µM, compound concentration 10 uM, replicate 2
[9] = 48 h, 1 µM, compound concentration 1 uM, replicate 1
[10] = 48 h, 1 µM, compound concentration 1 uM, replicate 2
[11] = 48 h, 10 µM, compound concentration 10 uM, replicate 1
[12] = 48 h, 10 µM, compound concentration 10 uM, replicate 2

## O=C1N/C(=N/c2ccccc2F)S/C1=C\c1ccc(C(=O)O)cc1
[1]
  Population Apoptotic (%): 31%
  Population Fragmented Nuclei (%): 14%
  Population Healthy Nuclei (%): 38%
  Population Hoechst High Intensity Objects (%): 14%
  Population Membrane Permeable-Phenotype (%): 0%
  Population Mitochondria Different-Phenotype (%): 70%
  Population Mitotic Cells (%): 68%
  Population Normal (%): 85%
  Population Pyknosed Nuclei (%): 46%
  Population Tubulin-Different-Phenotype (%): 21%
  Total Cell Count: 182
[2]
  Population Apoptotic (%): 8%
  Population Fragmented Nuclei (%): 6%
  Population Healthy Nuclei (%): 42%
  Population Hoechst High Intensity Objects (%): 4%
  Population Membrane Permeable-Phenotype (%): 6%
  Population Mitochondria Different-Phenotype (%): 6%
  Population Mitotic Cells (%): 91%
  Population Normal (%): 95%
  Population Pyknosed Nuclei (%): 50%
  Population Tubulin-Different-Phenotype (%): 6%
  Total Cell Count: 145
[3]
  Population Apoptotic (%): 36%
  Population Fragmented Nuclei (%): 10%
  Population Healthy Nuclei (%): 38%
  Population Hoechst High Intensity Objects (%): 14%
  Population Membrane Permeable-Phenotype (%): 4%
  Population Mitochondria Different-Phenotype (%): 63%
  Population Mitotic Cells (%): 63%
  Population Normal (%): 85%
  Population Pyknosed Nuclei (%): 50%
  Population Tubulin-Different-Phenotype (%): 33%
  Total Cell Count: 203
[4]
  Population Apoptotic (%): 10%
  Population Fragmented Nuclei (%): 4%
  Population Healthy Nuclei (%): 51%
  Population Hoechst High Intensity Objects (%): 3%
  Population Membrane Permeable-Phenotype (%): 5%
  Population Mitochondria Different-Phenotype (%): 18%
  Population Mitotic Cells (%): 89%
  Population Normal (%): 96%
  Population Pyknosed Nuclei (%): 43%
  Population Tubulin-Different-Phenotype (%): 16%
  Total Cell Count: 212
[5]
  Population Apoptotic (%): 43%
  Population Fragmented Nuclei (%): 16%
  Population Healthy Nuclei (%): 38%
  Population Hoechst High Intensity Objects (%): 12%
  Population Membrane Permeable-Phenotype (%): 3%
  Population Mitochondria Different-Phenotype (%): 46%
  Population Mitotic Cells (%): 56%
  Population Normal (%): 87%
  Population Pyknosed Nuclei (%): 45%
  Population Tubulin-Different-Phenotype (%): 24%
  Total Cell Count: 185
[6]
  Population Apoptotic (%): 8%
  Population Fragmented Nuclei (%): 6%
  Population Healthy Nuclei (%): 56%
  Population Hoechst High Intensity Objects (%): 5%
  Population Membrane Permeable-Phenotype (%): 12%
  Population Mitochondria Different-Phenotype (%): 13%
  Population Mitotic Cells (%): 91%
  Population Normal (%): 94%
  Population Pyknosed Nuclei (%): 36%
  Population Tubulin-Different-Phenotype (%): 21%
  Total Cell Count: 168
[7]
  Population Apoptotic (%): 51%
  Population Fragmented Nuclei (%): 13%
  Population Healthy Nuclei (%): 46%
  Population Hoechst High Intensity Objects (%): 16%
  Population Membrane Permeable-Phenotype (%): 5%
  Population Mitochondria Different-Phenotype (%): 48%
  Population Mitotic Cells (%): 48%
  Population Normal (%): 83%
  Population Pyknosed Nuclei (%): 39%
  Population Tubulin-Different-Phenotype (%): 26%
  Total Cell Count: 236
[8]
  Population Apoptotic (%): 13%
  Population Fragmented Nuclei (%): 5%
  Population Healthy Nuclei (%): 69%
  Population Hoechst High Intensity Objects (%): 4%
  Population Membrane Permeable-Phenotype (%): 8%
  Population Mitochondria Different-Phenotype (%): 17%
  Population Mitotic Cells (%): 86%
  Population Normal (%): 96%
  Population Pyknosed Nuclei (%): 25%
  Population Tubulin-Different-Phenotype (%): 24%
  Total Cell Count: 275
[9]
  Population Apoptotic (%): 44%
  Population Fragmented Nuclei (%): 20%
  Population Healthy Nuclei (%): 43%
  Population Hoechst High Intensity Objects (%): 16%
  Population Membrane Permeable-Phenotype (%): 2%
  Population Mitochondria Different-Phenotype (%): 27%
  Population Mitotic Cells (%): 55%
  Population Normal (%): 83%
  Population Pyknosed Nuclei (%): 36%
  Population Tubulin-Different-Phenotype (%): 26%
  Total Cell Count: 254
[10]
  Population Apoptotic (%): 14%
  Population Fragmented Nuclei (%): 6%
  Population Healthy Nuclei (%): 80%
  Population Hoechst High Intensity Objects (%): 5%
  Population Membrane Permeable-Phenotype (%): 11%
  Population Mitochondria Different-Phenotype (%): 6%
  Population Mitotic Cells (%): 85%
  Population Normal (%): 94%
  Population Pyknosed Nuclei (%): 12%
  Population Tubulin-Different-Phenotype (%): 24%
  Total Cell Count: 299
[11]
  Population Apoptotic (%): 29%
  Population Fragmented Nuclei (%): 18%
  Population Healthy Nuclei (%): 45%
  Population Hoechst High Intensity Objects (%): 11%
  Population Membrane Permeable-Phenotype (%): 2%
  Population Mitochondria Different-Phenotype (%): 19%
  Population Mitotic Cells (%): 70%
  Population Normal (%): 88%
  Population Pyknosed Nuclei (%): 35%
  Population Tubulin-Different-Phenotype (%): 21%
  Total Cell Count: 279
[12]
  Population Apoptotic (%): 6%
  Population Fragmented Nuclei (%): 6%
  Population Healthy Nuclei (%): 83%
  Population Hoechst High Intensity Objects (%): 2%
  Population Membrane Permeable-Phenotype (%): 3%
  Population Mitochondria Different-Phenotype (%): 5%
  Population Mitotic Cells (%): 94%
  Population Normal (%): 97%
  Population Pyknosed Nuclei (%): 9%
  Population Tubulin-Different-Phenotype (%): 14%
  Total Cell Count: 534
